# S100A4 inh HTS = blocks human S100A4 binding to myosin IIA peptide | P26447 | S100A4/TAMRA-MyoIIA peptide fluorescence polarization | inhibition, % at 10.7 µM | 0.14% of 360,000 active | AID 652163;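 active = mean inhibition of at least 70% across replicates, with every replicate also reaching that level; inconclusive = mean inhibition reaches 70% but some replicates fall short; inactive = mean inhibition below 70%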
#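 assay system = human S100A4 monomer with TAMRA-labelled myosin IIA peptide | also added = labelled myosin peptide probe, 5 nM | incubation = 5 min between mix addition and reading | control set = DMSO and TFP controls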
# Cneo AK release = Cryptococcus neoformans lysis via adenylate kinase release. lysis activity, % at 15 µM. C. neoformans lysis, adenylate kinase release luminescence, 4 h; normalised: neutral wells 0, clomiphene wells 100. 0.2% of 360,000 active;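 active = mean lysis activity across replicates of at least 80%, whatever share of replicates individually reach that level; inactive = mean lysis activity below 80%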
#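 Test system: log-phase Cryptococcus neoformans yeast cells; Quantity: yeast cell density of 5 × 10^6 cells/mL; Buffer or medium: YPD; Doses: single compound concentration per well; Timing: 4 h at 37 °C static, read 1 h later; Measured by: AK luminescence; Read-out basis: lysis from increased AK signal; Control set: Clomiphene as positive control.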
# DENV2 CPE = protects cells from dengue virus 2 cytopathic effect; DENV2-infected cells, cytopathic effect rescue, plate reader; AID 651640; 1.7% of 350,000 active; CPE inhibition, % at 9.99 µM; in the data active = CPE inhibition above about 20%, passing the limit was not always enough; inconclusive = no clear call, values can overlap the other calls; tested in BHK-21 cells;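 also: 0% = median of neutral control wells and 100% = median of positive control wells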
# AF4-AF9 inh = blocks AF4 peptide binding to human AF9 | AID 651704 | 0.47% of 350,000 active | P42568 | inhibition, % at 10 µM | AlphaScreen, biotin-AF4 peptide binding to FLAG-AF9;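 active = every replicate reaching a set inhibition limit, whatever the replicate mean, cut at about 25% in these data; inconclusive = mean inhibition reaches that limit but some replicates miss it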;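 also: 0% = plate neutral control median and 100% = total signal loss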
# Target sequence (P42568 whole entry, looked up): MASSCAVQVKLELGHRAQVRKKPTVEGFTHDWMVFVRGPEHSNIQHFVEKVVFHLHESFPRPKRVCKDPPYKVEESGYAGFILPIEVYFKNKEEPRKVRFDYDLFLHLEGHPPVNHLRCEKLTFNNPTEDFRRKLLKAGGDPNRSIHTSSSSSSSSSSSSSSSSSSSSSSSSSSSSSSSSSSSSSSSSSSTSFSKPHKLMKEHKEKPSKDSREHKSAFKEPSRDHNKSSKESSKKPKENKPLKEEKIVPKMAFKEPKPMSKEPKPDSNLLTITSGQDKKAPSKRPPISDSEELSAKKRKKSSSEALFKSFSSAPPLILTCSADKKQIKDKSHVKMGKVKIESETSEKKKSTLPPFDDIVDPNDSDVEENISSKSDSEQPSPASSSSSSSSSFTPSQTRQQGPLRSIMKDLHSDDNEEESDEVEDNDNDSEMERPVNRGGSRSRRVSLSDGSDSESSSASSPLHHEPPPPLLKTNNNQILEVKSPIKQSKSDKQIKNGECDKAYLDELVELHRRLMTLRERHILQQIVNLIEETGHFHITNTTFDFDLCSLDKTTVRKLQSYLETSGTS
# Ecoli rRNA inh = inhibitors of bacterial rRNA selective over humanized ribosomes; E. coli WT GFP vs humanized-ribosome RFP mutants, fluorescence, 24 h; hits give low values; DMSO median 0, no signal -100; GFP signal change (wild-type ribosome), % (no concentration beside the values); 1.6% of 350,000 active; AID 720706;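 active = significant combined selectivity score with lowered wild-type GFP, culture density cut under 30%, mutant RFP and density less affected; inactive = any of these conditions unmet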
# PfHsp90 set2 = growth inhibition of yeast expressing Plasmodium Hsp90 | S. cerevisiae expressing PfHsp90, BacTiter-Glo ATP, 48 h; yeast lacking PDR1 and PDR3 efflux regulators | inhibition, % at 9.4 µM | 0.32% of 310,000 active | AID 504621;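 active = every replicate shows inhibition above about 80%, whatever the replicate mean, limit read from the data; inconclusive = mean inhibition reaches the set limit but some replicate falls short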;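 also: 0% = DMSO neutral controls and 100% = 20 µM radicicol positive controls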
# * marks the source's active call; other numbers are inactive results; u = inconclusive; x = no result given; ! = not confirmed by another sample. Rows were chosen to be rich in hits. Some 3.2% of all compounds tested hit in one or more screens of this group.
SMILES,S100A4 inh HTS,Cneo AK release,DENV2 CPE,AF4-AF9 inh,Ecoli rRNA inh,PfHsp90 set2
CCOC(=O)N1CCN(CC(=O)Nc2c(C(=O)OC)[nH]c3ccc(Cl)cc23)CC1,x,-4,x,x,x,20
O=[N+]([O-])c1ccc(/C=N/N2CCN(Cc3ccccc3)CC2)cc1,-1,-3,-1,u,-16*,19
C[C@H](CO)N1C[C@H](C)[C@H](CN(C)C(=O)Nc2cccc(F)c2)OCc2cn(nn2)CCCC1=O,4,53,-1,-7,2,x
CCC(=O)N[C@@H]1CC[C@@H](CC(=O)NCc2cc(F)cc(F)c2)O[C@H]1CO,16,-3,-2,-1,3,x
COc1ccc(NC(=S)N(Cc2ccc(Cl)cc2)Cc2ccc(C(=O)O)cc2)cc1Cl,-12,3,-1,-1,-32*,0
C[C@H]1CN([C@@H](C)CO)C(=O)c2cc(-c3cccc(F)c3)cnc2O[C@H]1CN(C)S(=O)(=O)c1cccc(F)c1,-2,-1,8,-13,1,x
NC(=O)CC(NC(=O)Cc1cccc2ccccc12)c1ccc(N2CCC(N3CCCCC3)CC2)c([N+](=O)[O-])c1 (configuration not stated),7,2,23*,x,6,9
COc1ccc(C#Cc2cnc3c(c2)C(=O)N([C@@H](C)CO)C[C@H](C)[C@@H](CN(C)C(=O)CC2CC2)O3)cc1,-2,88*,-5,2,-8,x
Cc1ccnn1CC(=O)N/N=C/c1c[nH]c2ccccc12,32,-2,-4,-1,-39*,8
O=C(COC(=O)c1cc([N+](=O)[O-])ccc1N1CCOCC1)Nc1ccc(Cl)cc1,-3,-12,-6,11,-34*,-25
CCOCCCNC1=C(Cl)C(=O)c2ccccc2C1=O,-1,x,-8,x,-33,107*
COc1ccc(NC(=O)N[C@H]2CC[C@@H](CCn3cc(-c4ccc(OC)cc4)nn3)O[C@H]2CO)cc1,-2,0,-2,1,-5,x
COCc1ccc(-c2c(-c3ccccc3OC)sc3cc4c(cc23)OCO4)cc1,-6,-1,-7,4,3,-15
O=C(C[C@H]1CC[C@@H](NC(=O)CC2CC2)[C@@H](CO)O1)NCc1ccc(-c2ccccc2)cc1,-1,4,48*,-1,-1,x
Cc1cc(C(=O)CSc2nc3ccccc3[nH]2)c(C)n1Cc1ccco1,0,-18,0,-3,-34*,-36
O=C(C[C@@H]1CC[C@H]2[C@@H](COC[C@@H](O)CN2C(=O)c2cccnc2)O1)NCc1ccc(-c2ccccc2)cc1,-41,3,27*,-4,3,x
O=C(C[C@@H]1CC[C@@H]2[C@H](COC[C@H](O)CN2Cc2ccccc2)O1)N[C@H]1CCN(Cc2ccccc2)C1,-25,7,-6,3,-3,x
O=C(Nc1ccc(Br)cc1)N1CCc2ccccc2C1,-1,-1,-2,-4,-39*,37
CCOC(=O)C1=CCN(S(=O)(=O)c2ccc(C)cc2)[C@H]1c1ccccc1Cl,4,-5,-1,-1,-29*,x
C[C@@H]1CN([C@H](C)CO)C(=O)c2cc(NC(=O)Nc3ccc(F)cc3)ccc2O[C@@H](C)CCCCO[C@H]1CN(C)C(=O)C1CCCCC1,65,3,15,5,1,x
Cc1noc(C)c1NC(=O)N(C)C[C@H]1Oc2ccc(NS(=O)(=O)c3cccs3)cc2C(=O)N([C@@H](C)CO)C[C@@H]1C,-1,-3,38*,-11,1,x
C[C@@H]1CN([C@@H](C)CO)C(=O)c2cc(NC(=O)Nc3ccc4c(c3)OCO4)ccc2O[C@H]1CN(C)C(=O)NC1CCCCC1,-2,-1,5,0,-3,x
CCCN1[C@@H]2Cn3c(ccc(C4=CCCC4)c3=O)[C@H]1[C@@H](C(=O)N(C)C)[C@@H]2CO,-5,-1,0,4,1,x
O=C(C[C@@H]1CC[C@H](NC(=O)c2cccc(F)c2)[C@@H](CO)O1)NCc1ccccc1,-7,4,-2,-2,1,x
COc1cccc(N)c1,-1,x,171*,-4,x,x
COC(=O)c1ccccc1Oc1nc(Cl)cc(OC)n1,x,2,x,x,x,x
O=C(c1cccnc1)N1CC(=O)N2[C@H](CO)[C@@H](c3ccc(-c4ccc(F)cc4)cc3)[C@H]2C1,-13,x,-1,15,2,x
